The values that follow come from ChEMBL document CHEMBL4513216, “Probing the Open Global Health Chemical Diversity Library for Multistage-Active Starting Points for Next-Generation Antimalarials” (ACS Infect Dis, 2020).

Molecules are shown by their SMILES.

A short description of the series: Toxicity liver stage against HepG2, at 10uM. Set-up: test concentration 10 uM, cell line HepG2-A16-CD81EGFP. It counts as cell-based. The following applies: human, HepG2-A16-CD81EGFP cells; read-out: INHIBITION
Summed up: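 Uninfected HepG2-A16-CD81EGFP cells, 3 × 10^3 per well, 1536-well, plated on prespotted compound at 10 μM final, parasite-free screening media added to match infected plates; puromycin 10 μM positive, DMSO 0.5% negative; run in parallel with 48 h PbLuc assay at 37 °C, 5% CO2; viability by CellTiter-Glo luminescence, normalized to controls.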
`c1cc(N2CCC3(COCc4cnc(NCC5CC5)nc43)C2)ncn1` (configuration not stated): the cytotoxicity at 10 µM was 6.27%.

As to `O=C(c1ccsc1)N1C[C@H]2CN(Cc3cccc(F)c3)C(=O)[C@H]2C1`, the cytotoxicity at 10 µM was found to be 0.98%.

Turning to `Cc1noc(C)c1CNCC1CNc2ccnn2C1` (configuration not stated), the cytotoxicity at 10 µM is -2.72%.

With `CCOC(=O)c1sc(NC(=O)CCCC(=O)O)c(C#N)c1C`, the cytotoxicity at 10 µM came to 11.6%.

Consider `Cc1nn(C)c(C)c1C(C)NC(=O)Nc1cccnc1N1CCCC1` (configuration not stated), for which the cytotoxicity at 10 µM was -6.88%.

With `c1coc(CN2CCC3(CC2)COCCN(CCN2CCCC2)C3)c1`, the cytotoxicity at 10 µM was -7.82%.

In the case of `CNC(=O)c1ccc(N(C)C2CCC2)nn1`, the cytotoxicity at 10 µM was determined as 4.49%.

As to `CCC[C@@H](NC(N)=O)C(=O)N1CCc2c(Cl)cccc2C1`, the cytotoxicity at 10 µM was 5.79%.

As to `Cn1cnc(S(=O)(=O)N2CC3(CCN(CC4CC4)C3)C2)c1`, the cytotoxicity at 10 µM is -99.2%.

Take `Cc1noc(C)c1CN1C[C@@H]2COC[C@@H](CC(=O)N3CCCO3)[C@@H]2C1`: the cytotoxicity at 10 µM was -68.3%.

Turning to `Cc1noc2ncc(S(=O)(=O)N3CCCC(C)(C)CC3)cc12`, the cytotoxicity at 10 µM came to 8.88%.

With `CC(=O)NCC(=O)N1CCC2(CC1)NC(=O)CC2c1cnn(C)c1` (configuration not stated), the cytotoxicity at 10 µM was -0.113%.

For the compound `CC(C)c1cc(C(=O)NCCN2CCCS2(=O)=O)n[nH]1`, the cytotoxicity at 10 µM was -9.91%.

Consider `O=S(=O)(Cc1ccccc1)NCc1ccco1`, for which the cytotoxicity at 10 µM amounted to 0.0906%.

In the case of `NC(=O)CN1CCC(c2cccc(Oc3ccccc3)n2)CC1`, the cytotoxicity at 10 µM was -4.72%.

As for `Cc1cc(NC(=O)NCc2ccc(C)s2)no1`, the cytotoxicity at 10 µM is -5.29%.

For the compound `Cc1cc2n(n1)CC(CNC1CCN(C(=O)C3CC3)CC1)CN2` (configuration not stated), the cytotoxicity at 10 µM turned out to be 5.17%.

With `Cc1c(C(=O)NS(=O)(=O)c2ccc(F)cc2)cnn1CC(C)C`, the cytotoxicity at 10 µM was -6.63%.

Turning to `O=C(NCc1nn(-c2ccccc2)c2c1CCC2)NC1CC1`, the cytotoxicity at 10 µM was -9.14%.

As for `CN1C(=O)C(c2cccnc2)CC12CCN(C(=O)c1ccc[nH]1)CC2` (configuration not stated), the cytotoxicity at 10 µM is -0.19%.

Take `O=C1N(c2ccsc2)CCC12CCCN(c1ncc(F)cn1)C2` (configuration not stated): the cytotoxicity at 10 µM is -105%.

As to `CC(O)CN1CCC(CNCc2cccc(C(F)(F)F)c2)CC1` (configuration not stated), the cytotoxicity at 10 µM is -15.2%.

In the case of `CN1CCC2(CC1)CC(NC(=O)c1csnn1)c1ccccc1O2` (configuration not stated), the cytotoxicity at 10 µM was -95.4%.

On to `O=C(CCC1CCCO1)NCCc1ccccn1` (configuration not stated), for which the cytotoxicity at 10 µM is -43.2%.

As to `CCSc1ccccc1C(=O)NCCN1CCC(c2cccs2)CC1`, the cytotoxicity at 10 µM was -7.98%.

In the case of `COc1cc(CCC(C)O)c(OC)c2c1OCO2` (configuration not stated), the cytotoxicity at 10 µM amounted to 6.79%.

Take `Cc1cc(C2CCCN(CCNS(=O)(=O)c3ccccc3)C2)n[nH]1` (configuration not stated): the cytotoxicity at 10 µM was -28.5%.

Turning to `CCOC(=O)NC(CNC(=O)c1cccc(C)n1)CC(C)C` (configuration not stated), the cytotoxicity at 10 µM worked out at 6.17%.

On to `Cc1noc(C)c1CN1CCO[C@H]2CN(Cc3cccnc3)C[C@H]21`, for which the cytotoxicity at 10 µM is -2.61%.

Turning to `N#Cc1cccnc1Oc1cc(F)c(CN2CCCC2)c(Cl)c1`, the cytotoxicity at 10 µM was -13.9%.

On to `CCNc1cc2c(nn1)CCN(C(=O)c1cccc3c1OCCO3)C2`, for which the cytotoxicity at 10 µM is -8.42%.

Turning to `Cn1cc(C(=O)N2CCC(Cc3nccs3)CC2)cn1`, the cytotoxicity at 10 µM was found to be 7.63%.

On to `CC1CCN(S(=O)(=O)NCc2ccccc2Cn2cccn2)CC1`, for which the cytotoxicity at 10 µM came out at 7.4%.

Turning to `CN(C)C(=O)COC1COC2(CCN(S(C)(=O)=O)CC2)C1` (configuration not stated), the cytotoxicity at 10 µM was -1.08%.

For the compound `CC(C)(O)CN1CCN(C(=O)c2ccc(Cl)c3cccnc23)CC1`, the cytotoxicity at 10 µM was -9.19%.

As to `CCOCC(O)CN1CCN(C(=O)C(C)(C)CC)CC1` (configuration not stated), the cytotoxicity at 10 µM is -20.7%.

For the compound `Cc1nc(COc2ccc(OC3CCCCNC3=O)cc2)oc1C` (configuration not stated), the cytotoxicity at 10 µM stood at 15.2%.

As for `CC(C)N1CCC(C(=O)N2CCc3c(nc(CC4CC4)[nH]c3=O)C2)CC1`, the cytotoxicity at 10 µM is -4.92%.

As for `Cn1ccnc1-c1noc(NCc2ccc3c(c2)OCCO3)n1`, the cytotoxicity at 10 µM is -0.408%.

In the case of `CCNC(=O)[C@@H]1CCCN1C1(C(=O)NC)CCC1`, the cytotoxicity at 10 µM is -1.66%.

Consider `CC(C)c1nc(CN2CCCC(O)C2)cs1` (configuration not stated), for which the cytotoxicity at 10 µM was -7.13%.

As for `O=C(CCn1cccc1)NCc1ccc(CN2CCCCCC2)o1`, the cytotoxicity at 10 µM was -5.2%.

On to `Cc1csc(CCNC(=O)N2CCC(n3cccc3)CC2)n1`, for which the cytotoxicity at 10 µM was 3.98%.

On to `COc1cccc(N2CCC(CNC(=O)CN3CSCC3=O)C2)c1` (configuration not stated), for which the cytotoxicity at 10 µM worked out at 0.342%.

As for `O=C(c1ncccn1)N1CCC[C@]2(C[C@@H](OCC3CC3)CO2)C1`, the cytotoxicity at 10 µM was -89.7%.

On to `CS(=O)(=O)N1CCCC12CCCN(S(=O)(=O)c1ccc(F)c(F)c1)C2` (configuration not stated), for which the cytotoxicity at 10 µM was 1.46%.

`Cc1ccc(S(=O)(=O)N(C)CC(N)=O)c(Cl)c1`: the cytotoxicity at 10 µM was determined as 5.79%.

On to `N#Cc1ccnc(N2CCN(CC(O)c3c(F)cccc3F)CC2)c1` (configuration not stated), for which the cytotoxicity at 10 µM is -5.43%.

In the case of `O=C(Nc1ccc(-c2nnc[nH]2)cc1)C1CCN1Cc1ccccc1` (configuration not stated), the cytotoxicity at 10 µM worked out at 9.73%.

For `CNC(=O)c1cn[nH]c1C1CCN(Cc2ccccc2F)C1` (configuration not stated), the cytotoxicity at 10 µM was -30.8%.

Turning to `CN(C)CCN(C)S(=O)(=O)CC1CCOCC1`, the cytotoxicity at 10 µM is -5.38%.

On to `COCCc1noc(CN2CCCC2c2noc(C)n2)n1` (configuration not stated), for which the cytotoxicity at 10 µM turned out to be 4.73%.

On to `N#Cc1ccc(S(=O)(=O)N2CSCC2C(=O)NCC(F)(F)F)cc1` (configuration not stated), for which the cytotoxicity at 10 µM is -7.6%.

`CNC(=O)Cc1coc(-c2ccc(F)cc2)n1`: the cytotoxicity at 10 µM was -4.15%.

As for `N#Cc1cccc(C(=O)N2CCC3(CCC(=O)N(C4CC4)C3)CC2)c1`, the cytotoxicity at 10 µM was 0.194%.

In the case of `COc1ccc(C)cc1NC(=O)Nc1cnc(N2CCCC2)nc1`, the cytotoxicity at 10 µM came to 6.62%.

In the case of `NC(=O)CC1CCN(C(=O)c2cnc(-c3ccccc3F)s2)CC1`, the cytotoxicity at 10 µM is -0.608%.

`COCC(NC(=O)c1cn(-c2cccc(Cl)c2F)nn1)C1CC1` (configuration not stated): the cytotoxicity at 10 µM came out at 11.1%.

`CCN1CCCC2(CCN(Cc3nnc(C4CC4)o3)C2)C1=O` (configuration not stated): the cytotoxicity at 10 µM worked out at 1.56%.

Regarding `COc1cccc(C(=O)N2CCc3c(nc(N)[nH]c3=O)C2)c1OC`, the cytotoxicity at 10 µM is -9.91%.

`CCC1CN(C(=O)c2ccccc2N2CCOCC2)CCN1C(C)C` (configuration not stated): the cytotoxicity at 10 µM is 7.72%.

With `CC(NCCCn1ccnc1)c1ccc(N2CCOC2=O)cc1` (configuration not stated), the cytotoxicity at 10 µM was -8.48%.

Turning to `COCCNC(=O)NC(=O)CNc1c(F)cccc1N1CCCC1`, the cytotoxicity at 10 µM is -2.05%.

Regarding `CCn1ccnc1CN1CCN(Cc2cccc(C#N)c2)CC1`, the cytotoxicity at 10 µM is -22.3%.

As for `COCC(=O)N1CC[C@]2(O)CCN(C(=O)CCc3ccsc3)C[C@@H]2C1`, the cytotoxicity at 10 µM came out at 0.689%.

As to `CCc1csc(NC(=O)Nc2c(C)n[nH]c2C)n1`, the cytotoxicity at 10 µM is -3.41%.

Consider `O=C(Nc1cccc(N2CCCC2)c1)C1CCCN1c1nccs1` (configuration not stated), for which the cytotoxicity at 10 µM was -6.08%.

`CC(C)(O)CN1CCN(C(=O)c2ccc3c(c2)COC3)CC1`: the cytotoxicity at 10 µM is -0.644%.

On to `Cc1ccccc1NCc1nc2n(n1)CCCCC2`, for which the cytotoxicity at 10 µM came out at 4.7%.

As to `Cc1ccc(S(=O)(=O)N2CCOCC2C(N)=O)c(F)c1` (configuration not stated), the cytotoxicity at 10 µM is -5.22%.

Turning to `CCC(C)Oc1ccccc1Cn1cc2[nH]cccc-2c1=O` (configuration not stated), the cytotoxicity at 10 µM is -0.0261%.

In the case of `COc1ccc(Cc2nnc(NC(=O)C3CC34CCC4)s2)cc1OC` (configuration not stated), the cytotoxicity at 10 µM was -2.21%.
